Screening results from PubChem BioAssay.
MrgX1 antag: antagonists of human MrgX1 receptor, primary screen, HEK293 cells, Fluo-4 calcium flux | BAM8-22 antagonism; stronger effect = lower value | B-score at 10 µM | AID 588676, 2011 | 310,000 compounds, 1.3% hits | Mas-related G-protein coupled receptor member X1 (Homo sapiens), Q96LB2;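 active = calcium-response B-score plate-corrected more than 3 library SD below zero, starting fluorescence within 5 deviations, no agonist response on first addition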;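 also: peak minus trough fluorescence over baseline after final BAM8-22 challenge near maximal dose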
Target sequence (Q96LB2 whole entry, looked up): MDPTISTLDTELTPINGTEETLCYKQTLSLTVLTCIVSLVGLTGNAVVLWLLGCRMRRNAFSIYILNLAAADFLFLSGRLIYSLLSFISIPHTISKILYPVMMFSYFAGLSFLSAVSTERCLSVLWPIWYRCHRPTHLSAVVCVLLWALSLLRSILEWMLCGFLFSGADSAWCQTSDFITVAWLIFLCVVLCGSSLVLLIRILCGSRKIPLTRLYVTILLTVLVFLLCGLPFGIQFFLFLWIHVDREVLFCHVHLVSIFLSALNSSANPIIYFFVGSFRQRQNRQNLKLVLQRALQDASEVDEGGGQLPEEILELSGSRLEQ
MrgX1 agonist: agonists of human MrgX1 receptor, primary screen, HEK293 cells, Fluo-4 calcium flux | Mas-related G-protein coupled receptor member X1 (Homo sapiens), Q96LB2 | Fluo-4 calcium fluorescence, agonist mode; stronger effect = higher value | B-score at 10 µM | 310,000 compounds, 0.44% hits | AID 588627, 2011;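 active = calcium response B-score plate-corrected fluorescence ratio at least 3 library SD, with starting fluorescence B-score inside 5 SD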
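System: HEK293 cells stably expressing human MrgX1 receptor; Dosing: test compound in the initial addition of three; Schedule: overnight plating, then 30 min 37 °C plus 30 min room-temperature dye loading; Detection: kinetic calcium dye fluorescence, Fluo-4 NW; Controls: per-plate positive and negative controls for Z′ factor.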
RGS4 act: RGS4 potentiators or activators, primary screen, cell-based, HEK293 M3R inducible RGS4, calcium flux | 310,000 compounds, 0.92% hits | B-score at 10 µM | carbachol calcium flux Fluo4; stronger effect = lower value;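 active = B-score of the integrated calcium signal more than 4 SD below the library mean, with starting fluorescence not abnormally high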;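 also: negative B-score means reduced calcium response which marks RGS4 activation or potentiation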
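Also added: carbachol at ECmax as muscarinic agonist stimulus; Assay system: HEK293 cells with stable M3R and inducible RGS4; Timing: overnight RGS4 induction, 30 min dye load 37 °C, 20 min compound RT; Measured by: Fluo4-AM (2 µM) calcium-flux fluorescence, kinetic read.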
RGS4 inh: RGS4 inhibitors, primary screen, cell-based, HEK293 M3R inducible RGS4, calcium flux | Regulator of G-protein signaling 4 (Homo sapiens), P49798 | Fluo-4 calcium flux; stronger effect = higher value; triggered by carbachol at its EC20 | B-score at 10 µM | 310,000 compounds, 0.45% hits;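 active = B-score, a plate-corrected calcium signal, over three deviations above library mean, with baseline fluorescence within five deviations of library mean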;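 also: RGS4 expression induced by doxycycline in cells with stable M3 receptor; B-score is computed from the integrated fluorescence ratio over baseline after carbachol; higher B-score means a larger calcium signal and so more RGS4 inhibition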
Target sequence (P49798 whole entry, looked up): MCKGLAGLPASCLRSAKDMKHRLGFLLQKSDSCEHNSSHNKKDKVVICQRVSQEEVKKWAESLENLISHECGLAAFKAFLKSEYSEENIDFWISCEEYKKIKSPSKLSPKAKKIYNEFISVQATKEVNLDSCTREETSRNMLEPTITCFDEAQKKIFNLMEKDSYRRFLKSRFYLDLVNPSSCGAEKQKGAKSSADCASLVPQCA
MrgX1 allo act: positive allosteric modulators of MrgX1, primary screen, HEK293 cells, Fluo-4 calcium flux | Mas-related G-protein coupled receptor member X1 (Homo sapiens), Q96LB2 | FDSS; stronger effect = higher value | B-score at 10 µM | 310,000 compounds, 0.63% hits | AID 588675, 2011;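 active = plate-corrected calcium response at least 3 library SD above typical, normal starting fluorescence, not activating the receptor alone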;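 also: compound read alongside a low EC10 to EC30 dose of BAM8-22 agonist; peak minus trough fluorescence over baseline measured at the second addition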
RGS4 activ val: reduced carbachol calcium response, RGS4-induced M3R cells, confirmation, RGS4 activator project, cell-based, HEK293 M3R/RGS4 inducible, calcium flux, duplicate. shares compounds with RGS4 act. carbachol calcium flux Fluo4. inhibition, % at 10 µM. 1,100 compounds, 89% hits;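 active = inhibition above 3 SD of the buffer control wells, cut at about 41% in these data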;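 also: signal is the integrated peak-minus-minimum Fluo4 fluorescence over baseline ratio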
RGS4 act ctr: counter-screen for RGS4 activators: effect in non-induced cells; shares compounds with RGS4 act; HEK293 M3R non-induced RGS4, Fluo4 calcium flux; after carbachol challenge at its EC90; inhibition, % at 10 µM; 1,100 compounds, 82% hits;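 active = inhibition exceeding 3 SD of buffer-only control wells, cut at about 26% in these data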;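 also: percent drop in integrated peak-minus-baseline over baseline Fluo4 ratio after carbachol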
* marks the source's active call; other numbers are inactive results; i = inactive; . = not tested or not shown. Sampled rows, rich in hits. Any-hit rate of the full collection: about 3.5%.

SMILES	MrgX1 antag	MrgX1 agonist	RGS4 act	RGS4 inh	MrgX1 allo act	RGS4 activ val	RGS4 act ctr
Cc1nn(-c2ccc(N3CCCCC3)nn2)c(C)c1CCC(=O)Nc1ccc(F)c(F)c1	i	i	-8.47*	i	i	63.5*	49.3*
CCC(C)[C@H](NC(=O)NC1CCCc2ccccc21)C(=O)OC (some centres not stated)	i	i	-8.34*	i	i	0.0	0.0
CC(Oc1ccc(C(C)(C)C)cc1)c1ccnc2nc(/N=C/N(C)C)nn12 (configuration not stated)	i	i	i	i	i	.	.
C/C=C/c1ccc(OCC(=O)Nc2cc(Cl)ccc2-n2cncn2)c(OC)c1	i	i	i	i	i	.	.
Cc1cccc(C)c1NC(=O)COC(=O)c1ccc([N+](=O)[O-])o1	i	i	i	i	i	.	.
O=C(NC1(O)C(=O)c2ccccc2C1=O)c1ccc(C(F)(F)F)cc1	i	i	-7.64*	i	i	0.0	0.0
CCC(=O)N1CCc2cc(S(=O)(=O)NC(C(=O)N3CCN(c4ccc(F)cc4)CC3)C(C)C)ccc21 (configuration not stated)	i	i	i	i	i	.	.
CN1C2CCC1CC(NC(=O)CSc1ccc(Cl)cc1)C2 (configuration not stated)	i	i	-9.04*	i	i	59.0*	0.0
CC(C)c1nc(N2CCN(C(=O)c3ccco3)CC2)c(C#N)c2c1COC(C)(C)C2	i	i	-10.5*	i	i	82.5*	41.8*
CCC(C)[C@H]1CN=C(N)N1CCc1cccc(F)c1 (some centres not stated)	i	i	i	i	i	.	.
N#CCSc1n[nH]c2nc3c(c(=O)n12)C1(CCCCC1)Cc1ccccc1-3	i	i	i	i	i	.	.
COc1ccc(-n2c(SCC(=O)Nc3cccc(S(N)(=O)=O)c3)nc3ccccc3c2=O)cc1OC	i	i	i	i	i	.	.
COC(=O)CC1COc2ccccc2N1C(=O)c1ccc(OC)cc1 (configuration not stated)	i	i	i	i	i	.	.
C=CCc1cc2c(oc(=O)c3ccccc32)c(C)c1O	i	i	-8.98*	i	i	49.0*	83.8*
Cc1cc2oc(=O)c(CC(=O)NCCCN(C)C)c(C)c2c2occ(C(C)(C)C)c12	i	i	-7.91*	i	i	90.5*	51.3*
O=C(NCC1CCN(c2ccc(S(=O)(=O)N3CCOCC3)cc2)CC1)c1cccc(Cl)c1	i	i	-8.05*	i	i	90.0*	92.3*
COc1ccc(Nc2nc(NCC3CCCO3)c3ccccc3n2)c(OC)c1 (configuration not stated)	i	i	-7.72*	i	i	38.5*	83.8*
CC1CCc2c(C(=O)Nc3cccc(-c4nn[nH]n4)c3)csc2C1 (configuration not stated)	i	i	i	i	i	.	.
CCC(CC)C(=O)Nc1ccc(C(=O)Nc2cc(C)on2)cc1	i	i	i	i	i	.	.
OCC1(Cc2ccccc2C(F)(F)F)CCN(Cc2ccc3c(c2)CCO3)CC1	i	i	-10*	i	i	55.0*	83.8*
CCCC12CN3CC(CCC)(CN(C1)C3c1ccco1)C2=O (configuration not stated)	i	i	i	i	i	.	.
O=[N+]([O-])c1cc(N=Nc2ccc3ccccc3c2)ccc1O	i	i	i	i	i	.	.
COc1cc([N+](=O)[O-])cc(/C=N/NC(=O)C(O)(c2ccccc2)c2ccccc2)c1O	i	i	i	i	i	.	.
COc1ccc(NC(=S)Nc2cnc3ccccc3c2)c(OC)c1	i	i	i	i	i	.	.
CCOc1ccc(S(=O)(=O)n2cnc3cc(C)c(C)cc32)cc1	i	i	-9.87*	i	i	93.5*	95.3*
SMILES	MrgX1 antag	MrgX1 agonist	RGS4 act	RGS4 inh	MrgX1 allo act	RGS4 activ val	RGS4 act ctr
COc1ccc(-c2nc3ccccn3c2NCc2ccc3c(c2)OCO3)cc1	i	i	-8.62*	i	i	60.5*	0.0
CCOC(=O)N1CCC(N2CCN(C3CCCC3)C(CCO)C2)CC1 (configuration not stated)	i	i	-10.2*	i	i	89.0*	58.8*
COc1ccc(CCNC(=O)c2cccc3c2C(=O)N(C2CCCCC2)C3)cc1OC	i	i	-8.12*	i	i	64.5*	0.0
COc1ccc(CNC(=O)c2cc3c(s2)CN(Cc2ccccc2)C3)cc1	i	i	i	i	i	.	.
Cc1cc(NC(=O)CSc2cn(CCNC(=O)c3ccc(F)cc3)c3ccccc23)no1	i	i	-7.66*	i	i	69.0*	33.3*
CC1(C(O)(C#CC[N+]2(C)CCCCC2)c2ccccc2)CCCC1 (configuration not stated)	i	i	-15.5*	i	i	91.5*	94.8*
Cc1nn(C(C)C)c(C)c1CN1CCCC(C(=O)c2cccc(OC(C)C)c2)C1 (configuration not stated)	i	i	-8.39*	i	i	70.5*	83.8*
CCCCCCCCC(=O)NNC(=O)c1c(O)c2ccccc2n(CCC)c1=O	i	i	i	i	i	.	.
CCCn1c(SCC(N)=O)nc2c(c1=O)C1(CCCC1)Cc1ccccc1-2	i	i	i	i	i	.	.
c1ccc(-c2nnc(N3CCN(c4ccccn4)CC3)c3ccccc23)cc1	i	i	-7.97*	i	i	91.5*	78.8*
O=C(O)c1ccc2nc3c(nc2c1)-c1ccccc1C3=O	i	i	-11.4*	i	i	0.0	0.0
O=C(NCc1ccccc1)C(c1ccccc1)N(C(=O)c1csnn1)c1ccccc1 (configuration not stated)	i	i	i	i	i	.	.
O=C(CN1CCN(C/C=C/c2ccccc2)CC1)NCc1ccccc1	i	i	i	i	i	.	.
CCOC(=O)c1ccc(NC(=O)N2CCc3ccccc3C2)cc1	i	i	-8.86*	i	i	83.5*	44.3*
Cc1ccnc(NC(=O)CNC(=O)Cc2cccc3ccccc23)c1	i	i	i	i	i	.	.
